Source: ChEMBL document CHEMBL1255468 (Antimicrob Agents Chemother, 2010)
pIC50: −log10 of the molar value. Active and inactive are the calls of the source. The calls are words filed in the database; no cut-off is given here.

Key:
Trypanosoma cruzi [1] = assay: Antitrypanosomal activity against Trypanosoma cruzi Y infected in mouse assessed as decrease in mouse mortality at 200 mg/kg, po after 20 days post infection; type: functional, organism-based; set-up: dose 200 mg/kg
Summary of the method: (§1)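 Male Swiss mice (6–8 weeks, 18–20 g), 8–10 per group, infected i.p. with 10^4 bloodstream trypomastigotes (Y strain). On dpi 5, a single 200 mg/kg oral gavage dose was given in water with 10% Tween-80. Parasitemia was counted daily from dpi 6 to 21 by the Pizzi-Brener method. Body weight was recorded weekly. Mortality was recorded daily, and cumulative mortality at 40 dpi and M50 were calculated.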

Trypanosoma cruzi [2] = assay: Antitrypanosomal activity against Trypanosoma cruzi Y infected in mouse assessed as decrease in parasitemia in blood at 200 mg/kg, po upto 40 days post infection; type: functional; summary of the method: as §1
Mus musculus [3] = assay: Toxicity in mouse assessed as GPT level in blood at 100 mg/kg, po after 4 days; type: organism-based; set-up: dose 100 mg/kg, route oral; details: in vivo, 96 h
Summary of the method: (§2)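 Uninfected male Swiss mice, 8–10 per group, received by gavage either a single 400 mg/kg dose or 10 doses of 100 mg/kg (vehicle water with 10% Tween-80). GOT, GPT and urea were measured directly in blood with the Reflotron system, and body weight was recorded. Single-dose toxicity was analyzed 4 days after treatment.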

Mus musculus [4] = assay: Toxicity in mouse assessed as body weight at 400 mg/kg, po after 4 days; type: organism-based; set-up: dose 400 mg/kg, route oral; details: in vivo, 96 h; summary of the method: as §2
Trypanosoma cruzi [5] = assay: Antitrypanosomal activity against Trypanosoma cruzi trypomastigotes assessed as alteration in nuclear envelop dilation at […] after 24 hrs by Transmission electron microscopy; type: functional, organism-based
Mus musculus [6] = assay: Toxicity in mouse assessed as GPT level in blood at 400 mg/kg, po after 4 days; type: organism-based; set-up: dose 400 mg/kg, route oral; details: in vivo, 96 h; summary of the method: as §2
Trypanosoma cruzi [7] = assay: Antitrypanosomal activity against Trypanosoma cruzi amastigotes infected in mouse embryo heart muscle cells assessed as inhibition of infection; type: functional, organism-based; details: TDE = time-dependent effect
Summary of the method: (§3)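 Mouse embryo heart muscle cells (10^5/well) were plated on gelatin-coated coverslips and infected after 24 h with trypomastigotes at 10:1 parasite/host cell. After another 24 h, cultures were washed and exposed to compounds at 10–40 µM final. At intervals, cells were fixed in Bouin's solution and stained with Giemsa. Percent infection and endocytic index (parasites/100 cells) were counted, and IC50 was derived.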

Trypanosoma cruzi [8] = assay: Antitrypanosomal activity against Trypanosoma cruzi amastigotes infected in mouse embryo heart muscle cells assessed as endocytic index; type: functional, organism-based; summary of the method: as §3
Trypanosoma cruzi [9] = assay: Antitrypanosomal activity against Trypanosoma cruzi amastigotes infected in mouse peritoneal macrophages assessed as inhibition of infection after 3 day; type: functional, organism-based; details: 72 h
Summary of the method: (§4)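 Swiss mouse peritoneal macrophages (3 × 10^5/well) were plated for 24 h, then infected with Y-strain trypomastigotes (10:1) in DMEM with 10% FCS for 3 h. Free parasites were washed off, and compounds were added at 2.5–30 µM final for 1–4 days. Cells were fixed in Bouin's solution and stained with Giemsa. Percent infection and endocytic index (parasites/100 cells) were counted, and IC50 was derived. Three independent experiments.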

Trypanosoma cruzi [10] = assay: Antitrypanosomal activity against Trypanosoma cruzi Y infected in mouse assessed as decrease in mouse mortality at 200 mg/kg, po after 16 days post infection; type: functional; set-up: scale not given: the % may be the effect or the level left
Summary of the method: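 Male albino Swiss mice (6 to 8 weeks, 18 to 20 g), 8 to 10 per group, infected i.p. with 10^4 Y-strain bloodstream trypomastigotes. […] Parasitemia checked daily by Pizzi-Brener method; mortality noted daily to 40 dpi, cumulative mortality and M50 calculated.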

Trypanosoma cruzi [11] = assay: Antitrypanosomal activity against Trypanosoma cruzi amastigotes infected in mouse peritoneal macrophages assessed as inhibition of infection after 2 day; type: functional, organism-based; details: 48 h; summary of the method: as §4
Trypanosoma cruzi [12] = assay: Antitrypanosomal activity against Trypanosoma cruzi amastigotes infected in mouse peritoneal macrophages assessed as endocytic index after 3 day; type: functional, organism-based; details: 72 h; summary of the method: as §4
[13] = Selectivity index, ratio of LC50 for mouse HMC to IC50 for inhibition of Trypanosoma cruzi amastigotes
Mus musculus [14] = assay: Toxicity in mouse assessed as urea level in blood at 400 mg/kg, po after 4 days; type: organism-based; set-up: dose 400 mg/kg, route oral; details: in vivo, 96 h; summary of the method: as §2
Trypanosoma cruzi [15] = assay: Antitrypanosomal activity against Trypanosoma cruzi amastigotes infected in mouse peritoneal macrophages assessed as endocytic index after 2 day; type: functional, organism-based; details: 48 h; summary of the method: as §4
Mus musculus [16] = assay: Toxicity in mouse assessed as GOT level in blood at 100 mg/kg, po after 4 days; type: organism-based; set-up: dose 100 mg/kg, route oral; details: in vivo, 96 h; summary of the method: as §2
Trypanosoma cruzi [17] = assay: Antitrypanosomal activity against Trypanosoma cruzi infected in mouse assessed as reduction in inflammatory foci in cardiac muscle at 100 mg/kg, po after 6 days post infection; type: functional, organism-based; set-up: dose 100 mg/kg; details: Muscle tissue
Summary of the method: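 Infected mice were dosed by gavage at 100 mg/kg daily for 10 days from dpi 6. Two mice per group were euthanized at 14 dpi. Paraffin heart sections were stained with hematoxylin-eosin. Under a 40× objective, parasite nests and inflammatory foci (≥10 mononuclear cells) were counted per mm2 over 30 fields.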

[18] = Cytotoxicity against swiss mouse HMC after 48 hrs by MTT assay; details: read-out: LC50
Summary of the method: (§5)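 Uninfected host cells were exposed to compounds at 37°C for 2 days, with compound stocks in DMSO. Cells were Swiss mouse peritoneal macrophages or primary mouse embryo heart muscle cells (18-day embryos, trypsin/collagenase dissociated, gelatin-coated coverslips, DMEM with horse and fetal calf sera, chicken embryo extract). Viability was read by MTT at 490 nm to give LC50.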

Trypanosoma cruzi [19] = assay: Antitrypanosomal activity against Trypanosoma cruzi trypomastigotes assessed as alteration in flagellar structure with membrane expansion at […] after 24 hrs by Transmission electron microscopy; type: functional, organism-based
Mus musculus [20] = assay: Toxicity in mouse assessed as urea level in blood at 100 mg/kg, po after 4 days; type: organism-based; set-up: dose 100 mg/kg, route oral; details: in vivo, 96 h; summary of the method: as §2
Trypanosoma cruzi [21] = assay: Antitrypanosomal activity against Trypanosoma cruzi infected in mouse assessed as decrease in mortality rate at 100 mg/kg, po after 6 days post infection; type: functional, organism-based; set-up: dose 100 mg/kg
Summary of the method: (§6)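 Male Swiss mice, 8–10 per group, infected i.p. with 10^4 bloodstream trypomastigotes. From dpi 6, mice received 10 consecutive daily gavage doses of 100 mg/kg in water with 10% Tween-80. Parasitemia was read daily on dpi 6–21 by the Pizzi-Brener method. Mortality was noted daily, and %CM at 40 dpi and M50 were calculated.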

Trypanosoma cruzi [22] = assay: Antitrypanosomal activity against Trypanosoma cruzi trypomastigotes assessed as alteration in autophagosome-like structure formation at […] after 24 hrs by Transmission electron microscopy; type: functional, organism-based
[23] = Cytotoxicity against Swiss mouse peritoneal macrophages after 48 hrs by MTT assay; type: cell-based, Peritoneal macrophage cell; details: read-out: LC50; summary of the method: as §5
Trypanosoma cruzi [24] = assay: Antitrypanosomal activity against Trypanosoma cruzi amastigotes infected in mouse peritoneal macrophages assessed as endocytic index after 1 day; type: functional, organism-based; details: 24 h; summary of the method: as §4
Trypanosoma cruzi [25] = assay: Antitrypanosomal activity against Trypanosoma cruzi amastigotes infected in mouse peritoneal macrophages assessed as inhibition of infection after 4 day; type: functional, organism-based; details: 96 h; summary of the method: as §4
Trypanosoma cruzi [26] = assay: Antitrypanosomal activity against Trypanosoma cruzi amastigotes infected in mouse embryo heart muscle cells assessed as inhibition of infection after 24 hrs; type: functional, organism-based; summary of the method: as §3
Trypanosoma cruzi [27] = assay: Antitrypanosomal activity against Trypanosoma cruzi amastigotes infected in mouse peritoneal macrophages assessed as inhibition of infection after 1 day; type: functional, organism-based; details: 24 h; summary of the method: as §4
Trypanosoma cruzi [28] = assay: Antitrypanosomal activity against Trypanosoma cruzi trypomastigotes assessed as parasite body rounding at […] after 24 hrs by scanning electron microscopy; type: functional, organism-based
Trypanosoma cruzi [29] = assay: Antitrypanosomal activity against Trypanosoma cruzi infected in mouse assessed as decrease in parasitemia in blood at 100 mg/kg, po after 6 days post infection; type: functional; summary of the method: as §6
[30] = Selectivity index, ratio of LC50 for mouse peritoneal macrophages to IC50 for inhibition of Trypanosoma cruzi amastigotes
Summary of the method: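 SI = LC50/IC50 in peritoneal macrophages. LC50 came from the 2-day MTT assay on uninfected macrophages. Cells were Bouin-fixed and Giemsa-stained, and endocytic index (parasites/100 cells) was counted. Three independent experiments.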

Trypanosoma cruzi [31] = assay: Antitrypanosomal activity against Trypanosoma cruzi amastigotes infected in mouse peritoneal macrophages assessed as endocytic index after 4 day; type: functional, organism-based; details: 96 h; summary of the method: as §4
Mus musculus [32] = assay: Toxicity in mouse assessed as GOT level in blood at 400 mg/kg, po after 4 days; type: organism-based; set-up: dose 400 mg/kg, route oral; details: in vivo, 96 h; summary of the method: as §2
Trypanosoma cruzi [33] = assay: Antitrypanosomal activity against Trypanosoma cruzi Y infected in mouse assessed as decrease in mouse mortality at 200 mg/kg, po upto 40 days post infection; type: functional, organism-based; set-up: dose 200 mg/kg; summary of the method: as §1

Cn1c([N+](=O)[O-])cnc1-c1nnc(N/N=C\c2ccc([N+](=O)[O-])cc2)s1
Activity (Trypanosoma cruzi [1]): inactive | Activity (Trypanosoma cruzi [2]): Active

Cn1c([N+](=O)[O-])cnc1-c1nnc(N/N=C\c2ccc(O)c(O)c2)s1 [BRAZILIZONE A]
Activity (Mus musculus [3]): Non-toxic | Activity (Mus musculus [4]): 25.8 g | Activity (Trypanosoma cruzi [5]): Active | Activity (Mus musculus [6]): 22.7 U/L | Activity (Trypanosoma cruzi [7]): tde | pIC50 (Trypanosoma cruzi [8]): 5.12 | pIC50 (Trypanosoma cruzi [9]): 5.59 | Activity (Trypanosoma cruzi [10]): 50% | pIC50 (Trypanosoma cruzi [11]): 5.36 | pIC50 (Trypanosoma cruzi [12]): 5.85 | fold change (FC) [13]: > 32 | Activity (Mus musculus [14]): 51.6 mg/dL | pIC50 (Trypanosoma cruzi [15]): 5.66 | Activity (Mus musculus [16]): Non-toxic | Activity (Trypanosoma cruzi [17]): inactive | CC50 at 48 h [18]: > 240000 nM | Activity (Trypanosoma cruzi [19]): Active | Activity (Mus musculus [20]): Non-toxic | Activity (Trypanosoma cruzi [21]): inactive | Activity (Trypanosoma cruzi [22]): Active | CC50 at 48 h [23]: > 60000 nM | pIC50 (Trypanosoma cruzi [24]): 5.70 | pIC50 (Trypanosoma cruzi [25]): 5.77 | Activity (Trypanosoma cruzi [26]): Dose-dependent effect | pIC50 (Trypanosoma cruzi [27]): 5.68 | Activity (Trypanosoma cruzi [28]): Active | Activity (Trypanosoma cruzi [29]): inactive | Ratio LC50/IC50 [30]: >27 | Activity (Trypanosoma cruzi [2]): inactive | pIC50 (Trypanosoma cruzi [31]): 5.72 | Activity (Mus musculus [32]): 62.4 U/L | Activity (Trypanosoma cruzi [33]): inactive
